Series [1] concerns Human betaherpesvirus 5. As to the kind of experiment: Antiviral activity against human cytomegalovirus AD169 infected in human HFF assessed as inhibition of plaque formation by plaque reduction assay. It is filed as functional, organism-based. The conditions noted are these: Human betaherpesvirus 5, AD169. Summed up:
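Plaque reduction against AD169 in HFF. EC50 is the concentration giving 50% inhibition of plaque formation, reported as mean ± SD of at least three independent experiments run in duplicate.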

Series [2] in a line: Selectivity index, ratio of CC50 for human HFF to EC50 for human cytomegalovirus AD169. An outline of the steps:
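Selectivity index is CC50 from the HFF MTT assay divided by EC50 from the AD169 plaque reduction assay in HFF.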

The nature of series [3]: Cytotoxicity against human HFF by MTT assay. It is filed as cell-based. The conditions noted are these: HFF cells. An outline of the steps:
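Cytotoxicity in HFF was measured by MTT reduction. CC50 is the concentration causing 50% cytotoxicity, reported as mean ± SD of at least three independent experiments run in quadruplicate.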

Series [4] in a line: Inhibition of human cytomegalovirus DNA polymerase catalytic subunit UL54 assessed as incorporation of [3H]dTTP. Also noted: species or system Human betaherpesvirus 5. An outline of the steps: (§1)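 Filter-based assay with purified baculovirus-expressed UL54 catalytic subunit, alone or with UL44 accessory subunit. Incorporation of [3H]dTTP into poly(dA)-oligo(dT)12-18 template-primer was measured across serial compound dilutions, with FOS as control. Means ± standard deviations from four independent experiments.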

For series [5], the system named is Human betaherpesvirus 5. As to the kind of experiment: Antiviral activity against 0.1 MOI human cytomegalovirus AD169 infected in human HFF assessed as inhibition of late phase UL55 protein expression after 72 hrs of infection by Western blot analysis. It is filed as functional, organism-based. Summed up: (§2)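 HFF infected with HCMV AD169 at MOI 0.1 PFU/cell, treated with 50 µM compound or 0.2% DMSO. ActD 5 µg/ml, CHX 75 µg/ml and FOS 750 µM served as controls. Harvests at 24, 48 and 72 h p.i. were lysed in NP-40 buffer, then SDS-PAGE and PVDF blotting. Probes were anti-IE1/IE2 (p72/p86) MAb or anti-UL55, then HRP secondary and ECL. β-actin reprobe was the internal control.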

A short description of series [6]: Inhibition of human cytomegalovirus DNA polymerase catalytic subunit UL54/UL44 assessed as incorporation of [3H]dTTP. Also noted: species or system Human betaherpesvirus 5. An outline of the steps: as §1
The subject of series [7] is Human betaherpesvirus 5. As to the kind of experiment: Antiviral activity against 0.1 MOI human cytomegalovirus AD169 infected in human HFF assessed as inhibition of late phase mRNA expression after 16 hrs by RT-PCR analysis. The series is classed as functional, organism-based. An outline of the steps: (§3)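 HFF seeded at 6×10^5 per well, infected with AD169 at MOI 0.1 PFU/cell, then given 50 µM drug or 0.2% DMSO. ActD 5 µg/ml, CHX 75 µg/ml and FOS 750 µM served as IE, E and L transcription controls. Total RNA was taken at 16 and 48 h p.i.; 1 µg was reverse-transcribed with random hexamers and MuLV RT. PCR used UL122/UL123 (IE), UL54/UL84 (E) and UL55/UL75 (L) primers with a β-actin control, and products were read on ethidium bromide agarose gels.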

Series [8] concerns Human betaherpesvirus 5. As to the kind of experiment: Antiviral activity against 0.1 MOI human cytomegalovirus AD169 infected in human HFF assessed as inhibition of immediate early phase mRNA expression after 16 hrs by RT-PCR analysis. The series is classed as functional, organism-based. Summed up: as §3
Series [9] concerns Human betaherpesvirus 5. As to the kind of experiment: Antiviral activity against 0.1 MOI human cytomegalovirus AD169 infected in human HFF assessed as inhibition of early phase mRNA expression after 48 hrs by RT-PCR analysis. The series is classed as functional, organism-based. Summed up: as §3
In series [10] the test system is Human betaherpesvirus 5. As to the kind of experiment: Antiviral activity against 0.1 MOI human cytomegalovirus AD169 infected in human HFF assessed as inhibition of immediate early phase mRNA expression after 48 hrs by RT-PCR analysis. The series is classed as functional, organism-based. An outline of the steps: as §3
Series [11] has as its system Human betaherpesvirus 5. As to the kind of experiment: Antiviral activity against 0.1 MOI human cytomegalovirus AD169 infected in human HFF assessed as inhibition of early phase mRNA expression after 16 hrs by RT-PCR analysis. The series is classed as functional, organism-based. Summed up: as §3
Series [12] deals with Human betaherpesvirus 5. As to the kind of experiment: Antiviral activity against human cytomegalovirus AD169 in human HFF assessed as reduction of viral attachment to fibroblast after 2 hrs at 37 degC. It is filed as functional, organism-based.
Series [13] has as its system Human betaherpesvirus 5. As to the kind of experiment: Antiviral activity against 0.1 MOI human cytomegalovirus AD169 infected in human HFF assessed as inhibition of immediate early phase P72 protein expression after 24 hrs by Western blot analysis. It is filed as functional, organism-based. Summed up:
as §2

Series [14] has as its system Human betaherpesvirus 5. As to the kind of experiment: Antiviral activity against 0.1 MOI human cytomegalovirus AD169 infected in human HFF assessed as inhibition of immediate early phase P86 protein expression after 24 hrs by Western blot analysis. The series is classed as functional, organism-based. Summed up: as §2
In series [15] the test system is Human betaherpesvirus 5. As to the kind of experiment: Antiviral activity against 0.1 MOI human cytomegalovirus AD169 infected in human HFF assessed as inhibition of early phase UL54 mRNA expression after 16 hrs by RT-PCR analysis.
In series [16] the test system is Human betaherpesvirus 5. As to the kind of experiment: Antiviral activity against 0.1 MOI human cytomegalovirus AD169 infected in human HFF assessed as inhibition of early phase UL84 mRNA expression after 16 hrs by RT-PCR analysis.
In series [17] the test system is Human betaherpesvirus 5. As to the kind of experiment: Antiviral activity against 0.1 MOI human cytomegalovirus AD169 infected in human HFF assessed as virus yield reduction by yield reduction assay. The series is classed as functional, organism-based. The conditions noted are these: Human betaherpesvirus 5, AD169.
The subject of series [18] is Human betaherpesvirus 5. As to the kind of experiment: Antiviral activity against 0.1 MOI human cytomegalovirus AD169 infected in human HFF assessed as inhibition of viral replication up to 72 hrs post infection. It is filed as functional, organism-based.
In series [19] the test system is Human betaherpesvirus 5. As to the kind of experiment: Antiviral activity against 1 MOI human cytomegalovirus AD169 infected in human HFF assessed as virus yield reduction by yield reduction assay. Particulars: Human betaherpesvirus 5, AD169. The series is classed as functional, organism-based.
Series [20] has as its system Human betaherpesvirus 5. As to the kind of experiment: Antiviral activity against 0.1 MOI human cytomegalovirus AD169 infected in human U373-MG cells expressing UL54-EGFP reporter assessed as inhibition of EGFP expression after 48 hrs of infection by confocal fluorescence microscopy. The series is classed as functional, organism-based. The conditions noted are these: U-373MG ATCC. An outline of the steps: (§4)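 Stable U373-MG reporter cells were seeded on coverslips at 3×10^5 per well and infected with AD169 at MOI 0.1 or 0.5. They were then treated with 50 µM drug, 5 µM fomivirsen (also given 1 h before and during infection) or 0.2% DMSO. At 48 h p.i. cells were fixed in 4% paraformaldehyde for 15 min, and EGFP-positive cells were counted by confocal microscopy at 20×.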

Series [21] relates to Human betaherpesvirus 5. As to the kind of experiment: Antiviral activity against 0.1 MOI human cytomegalovirus AD169 infected in human U373-MG cells expressing UL112/113-EGFP reporter assessed as inhibition of EGFP expression after 48 hrs of infection by confocal fluorescence microscopy. The conditions noted are these: U-373MG ATCC. It is filed as functional, organism-based. Summed up:
as §4

Calls of active or inactive are those of the source. The rule behind the calls is not given here. *1 amine or outer side, *2 acyl side, *3 side chain or, on linkers, in order; H or OH if unused. Where a SMILES comes first, the peptide text is derived from it. Bridges are numbered along the chain shown (N, C = ends). Roman numbers before positions name the chains, in order. [ ]: non-standard residue; d: D form. Actinocin(9to1) = Cc1c2oc3c(C)ccc(C(=O)[*:1])c3nc-2c(C(=O)[*:2])c(N)c1=O; NMeV = CN[C@H](C(=O)O)C(C)C; Sar = CNCC(=O)O

Turning to `O=C(O)c1cn(C2CC2)c2cc(N3CCN(c4ccccn4)CC3)ccc2c1=O`, the concentration for a half-maximal effect (EC50) in series [1] was 5.6 µM. Also, the “Selectivity Index” value in series [2] is reported as 70. In [3], this molecule displayed a CC50 of 390 µM.
Take `O=C(NCP(=O)(O)O)OCc1ccccc1` [(BENZYLOXYCARBONYLAMINO)METHYLPHOSPHONIC ACID]: the values for the 50% inhibitory concentration (IC50) in [4] and in series [6] were 3.1 µM and 5.5 µM, respectively. In addition, in series [5], the inhibition entry was “Active”.
In the case of `CC(C)(C)n1cc(C(=O)O)c(=O)c2cc(N)c(N3CCN(c4nc5ccccc5s4)CC3)cc21`, in [1], the EC50 stood at 0.18 µM. The “Selectivity Index” value in series [2] is on record as 32. This molecule also registered a cytotoxic concentration (CC50) in series [3] of 5.8 µM.
Turning to `Cc1c2oc3c(C)ccc(C(=O)N[C@@H]4C(=O)N[C@H](C(C)C)C(=O)N5CCC[C@H]5C(=O)N(C)CC(=O)N(C)[C@@H](C(C)C)C(=O)O[C@@H]4C)c3nc-2c(C(=O)N[C@@H]2C(=O)N[C@H](C(C)C)C(=O)N3CCC[C@H]3C(=O)N(C)CC(=O)N(C)[C@@H](C(C)C)C(=O)O[C@@H]2C)c(N)c1=O` (I: T[dV]P[Sar][NMeV] / II: T[dV]P[Sar][NMeV]; ester I:1-I:C, II:1-II:C; linker I:N-II:N via Actinocin(9to1)), the inhibition result in [7], in series [8], in series [9], in series [10] and in [11] was “inactive” in each case.
As to `Nc1cc2c(=O)c(C(=O)O)cn(C3CC3)c2cc1N1CCN(c2nc3ccccc3s2)CC1`, in series [1], the EC50 came to 0.02 µM. Further, the “Selectivity Index” value in series [2] amounted to 225.
Turning to `Cn1cc(C(=O)O)c(=O)c2cc(N)c(N3CCN(c4ccccn4)CC3)cc21`, the EC50 in series [1] amounted to 0.7 µM. Moreover, in series [2], the “Selectivity Index” value is 77.
As to `CC(C)(C)n1cc(C(=O)O)c(=O)c2cc(N)c(N3CCN(c4ccccn4)CC3)cc21`, the EC50 in [1] was determined as 36.7 µM. Besides, the “Selectivity Index” value in series [2] was “>=13”. For the same molecule, the CC50 in series [3] is at least 475 µM.
Take `Cc1cn([C@H]2C[C@H](OP(O)(=S)OC[C@H]3O[C@@H](n4ccc(N)nc4=O)C[C@@H]3OP(O)(=S)OC[C@H]3O[C@@H](n4cnc5c(=O)[nH]c(N)nc54)C[C@@H]3OP(O)(=S)OC[C@H]3O[C@@H](n4cc(C)c(=O)[nH]c4=O)C[C@@H]3OP(O)(=S)OC[C@H]3O[C@@H](n4ccc(N)nc4=O)C[C@@H]3OP(O)(=S)OC[C@H]3O[C@@H](N4C(=O)C5N=CNC5N=C4N)C[C@@H]3OP(O)(=S)OC[C@H]3O[C@@H](n4cc(C)c(=O)[nH]c4=O)C[C@@H]3OP(O)(=S)OC[C@H]3O[C@@H](n4cc(C)c(=O)[nH]c4=O)C[C@@H]3OP(O)(=S)OC[C@H]3O[C@@H](n4cc(C)c(=O)[nH]c4=O)C[C@@H]3OP(O)(=S)OC[C@H]3O[C@@H](n4cc(C)c(=O)[nH]c4=O)C[C@@H]3OP(O)(=S)OC[C@H]3O[C@@H](N4C=NC5C(=O)NC(N)=NC54)C[C@@H]3OP(O)(=S)OC[C@H]3O[C@@H](n4cc(C)c(=O)[nH]c4=O)C[C@@H]3OP(O)(=S)OC[C@H]3O[C@@H](n4ccc(N)nc4=O)C[C@@H]3OP(O)(=S)OC[C@H]3O[C@@H](N4C=NC5C(=O)NC(N)=NC54)C[C@@H]3OP(O)(=S)OC[C@H]3O[C@@H](n4cc(C)c(=O)[nH]c4=O)C[C@@H]3OP(O)(=S)OC[C@H]3O[C@@H](n4cc(C)c(=O)[nH]c4=O)C[C@@H]3OP(O)(=S)OC[C@H]3O[C@@H](n4cc(C)c(=O)[nH]c4=O)C[C@@H]3OP(O)(=S)OC[C@H]3O[C@@H](n4cc(C)c(=O)[nH]c4=O)C[C@@H]3OP(O)(=S)OC[C@H]3O[C@@H](n4cnc5c(=O)[nH]c(N)nc54)C[C@@H]3OP(O)(=S)OC[C@H]3O[C@@H](n4cc(C)c(=O)[nH]c4=O)C[C@@H]3OP(O)(=S)OC[C@H]3O[C@@H](n4ccc(N)nc4=O)C[C@@H]3OP(O)(=S)OC[C@H]3O[C@@H](N4C=NC5C(=O)NC(N)=NC54)C[C@@H]3OP(O)(=S)OC[C@H]3O[C@@H](n4cc(C)c(=O)[nH]c4=O)C[C@@H]3OP(O)(=S)OC[C@H]3O[C@@H](n4cc(C)c(=O)[nH]c4=O)C[C@@H]3O)[C@@H](CO)O2)c(=O)[nH]c1=O` (stereo partly specified): the outcome in [12] was Active.
Consider `CCOC(=O)c1cn(C2CC2)c2cc(N3CCN(c4ccccn4)CC3)c(N)cc2c1=O`, for which the EC50 in series [1] is over 50 µM. In addition, the Selectivity Index in [2] is over 8. Further, in series [3], the 50% cytotoxic concentration (CC50) stood at 409 µM.
As to `C[C@@H]1C[C@@H]([C@H](O)CC2CC(=O)NC(=O)C2)C(=O)[C@@H](C)C1`, the inhibition result in [13], in series [14], in [15] and in series [16] was “Active” in each case.
Turning to `Nc1nc2c(ncn2COC(CO)CO)c(=O)[nH]1` [GANCICLOVIR], the EC90 amounted to 1 µM in [17] and 0.8 µM in series [19]. Besides, the outcome in series [18] was inactive. In series [1], the 50% effective concentration (EC50) amounted to 1.9 µM. The “Selectivity Index” value in [2] was 289.
Consider FOMIVIRSEN SODIUM, for which the inhibition entry in [20] and in series [21] was “Active” in each case.

Source of the values: ChEMBL document CHEMBL1255448, “The 6-aminoquinolone WC5 inhibits human cytomegalovirus replication at an early stage by interfering with the transactivating activity of viral immediate-early 2 protein” (Antimicrob Agents Chemother, 2010).
